PolyA inh – polyadenylation inhibitors in yeast reporter cells, primary screen, luminescence, S. cerevisiae | 300,000 compounds, 0.02% hits | AID 1875, 2009 | activity score, % at 12 µM | S. cerevisiae SKY197-pL101 polyadenylation reporter, beta-gal luminescence; efflux-impaired pdr1/pdr3 knockout yeast; score 100 = 6 SD above DMSO;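 active = lowest replicate activity score at least 50, where 100 means six control SD above control mean; inconclusive = lowest score under 50 but half or more replicates reach 50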;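 also: yeast exposed to compound for 9 h at 30 °C; higher score means more reporter readthrough which indicates perturbed polyadenylation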
HIF activator – HIF pathway transcriptional activators, primary screen, cell-based, U2OS HRE-luciferase, luminescence | U2OS HRE-luciferase reporter; normalized: DMSO 0%, desferrioxamine 100% | activation, % at 7.5 µM (by protocol) | 300,000 compounds, 0.32% hits;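 active = mean activation of at least 10% of the iron chelator positive control signal, with at least half of replicates also reaching 10%; inconclusive = mean and replicate majority disagree about reaching 10%; inactive = mean and most replicates under 10%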
Beta cell apopt – inhibitors of cytokine-induced beta cell apoptosis, primary screen, luminescence; protection from apoptosis, % (concentration not given with the values); 300,000 compounds, 0.8% hits; INS-1E cytokine-induced death, ATP luminescence, 48 h; percent of positive-control rescue, neutral wells zero;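 active = Every replicate reaches about 75%, or at least half do and their mean reaches it too, limit read from the data; inconclusive = At least half of replicates reach the limit but their mean does not; inactive = Under half of replicates reach the limit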;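 also: 0% = cytokine-treated negative control wells and 100% = positive control rescue; higher means more ATP so stronger rescue from cytokine killing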
CSC inhib – cancer stem cell viability inhibitors, primary screen, luminescence; cancer stem cell-like cells viability; inhibition, % at 7.5 µM; 300,000 compounds, 1.1% hits; AID 2717, 2010; in the data active = inhibition above about 75%; inconclusive = no clear call, values can overlap the other calls; tested in HMLE shEcad cells
Calb FLC – C. albicans growth inhibition with fluconazole, primary screen, CaCi-2 strain, Alamar Blue fluorescence; C. albicans CaCi-2 (fluconazole-resistant clinical isolate) + fluconazole, 48 h; growth inhibition, % (concentration not given with the values); 300,000 compounds, 0.57% hits;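 active = growth inhibition above about 58% in most replicates, limit read from the data, passing the limit was not always enough; inconclusive = exactly half the replicates above a set limit; inactive = most replicates below a set limit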;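 also: all wells also contain fluconazole at 8 µg/ml as a sub-toxic cotreatment; 0% = median of DMSO wells and 100% = median of geldanamycin control wells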
T cruzi inh – inhibitors of intracellular T. cruzi growth, primary screen, luminescence, NIH3T3 host cells; T. cruzi beta-gal in NIH3T3, 90 h; inhibition, % (no concentration beside the values); 300,000 compounds, 1.4% hits;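 active = mean inhibition across valid replicates above about 55%, limit read from the data; inconclusive = mean below that limit but half or more replicates reach it; inactive = mean below it, under half of replicates reach it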;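 also: signal also drops with host cell toxicity which is not excluded here; 0% = plate median of DMSO wells and 100% = zero luminescence signal; higher percent means less beta-gal luminescence so fewer parasites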
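Test system: β-gal T. cruzi (Tulahuen C4) inside NIH/3T3 cells / Quantity: 5,000 cells/well / Measured by: luminescence from GalScreen with 0.05% NP40, read after 60 min / Medium: DMEM plus 2% FBS / Measure: parasite load inhibition, % / Reagent: Tulahuen C4 trypomastigotes, 5000/well / Schedule: co-culture of at least 90 h after 3 h attachment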
An asterisk follows results filed as active; ? = inconclusive; . = no result shown. Compounds with a hit are over-represented: about 3.1% of the library has one in this group of screens.

SMILES	PolyA inh	HIF activator	Beta cell apopt	CSC inhib	Calb FLC	T cruzi inh
CN1C(=O)/C(=C\c2ccccc2F)Sc2ccc(C(=O)NC3CCN(Cc4ccccc4)CC3)cc21	-21	0	.	-7	2	61*
COc1ccc(-c2ccc3oc(-c4ccc(OC)cc4)c(C#CC4(O)CCCCC4)c3c2)cc1	0	0	0	77*	2	32
Cc1c2cnn(CC(=O)N3CCOCC3)c(=O)c2c(C)n1Cc1ccccc1F	-12	0	-1	-1	4	-2
OCCC1CN(C2CCC2)CCN1Cc1ccc(F)c(F)c1 (stereo unspecified)	3	1	-4	-5	0	-12
CC(C)(C)OC(=O)[C@H](Cc1ccccc1)NC(=O)c1[nH]cnc1C(=O)Nc1cccc(Cl)c1	-7	0	22	97*	4	40
O=C1C(Nc2cccc(O)c2)=C(N2CCCCC2)C(=O)c2ccccc21	-19	0	.	.	2	-14
CCCCCCCCC(=O)NNC(=O)c1c(O)c2ccccc2n(CC)c1=O	42	1	-2	.	94*	-17
O=c1[nH]c2ccccc2c(O)c1O	?	0	-7	-11	9	-24
CC(C)Oc1cccc(C(=O)C2CCCN(Cc3cnc(N4CCOCC4)s3)C2)c1 (stereo unspecified)	3	0	-2	-11	-5	59*
O=C(CCC(=O)N1CCOc2ccccc21)NCc1cccnc1	2	0	-10	-24	9	4
COc1ccc(CCNCC(O)Cn2c3ccccc3c3ccccc32)cc1OC (stereo unspecified)	17	-6	-2	-12	-13	61*
FC(F)(F)c1cnc(Sc2nc3nccc(-c4ccc(Cl)cc4)n3n2)c(Cl)c1	6	0	2	-3	-23	55*
CCOc1ccc2nc(NC(=O)Nc3ccccc3)sc2c1	6	5	4	0	4	0
COc1cccc(CN2C(=O)C3(C(C#N)=C(N)OC4=C3C(=O)CCC4)c3ccccc32)c1 (stereo unspecified)	-13	0	.	18	91*	-29
O=C(Nc1ccc(F)c(Cl)c1)C1CCCN(c2cnccn2)C1 (stereo unspecified)	7	0	-5	4	4	61*
Clc1ccc(CSc2nnc(-c3cccnc3)n2Cc2ccco2)c(Cl)c1	9	0	-12	86*	24	4
N#Cc1c2ccc(O)cc2n2ccccc12	7	6	5	4	-1	65*
CC1Cc2ccccc2N1C(=O)CSc1nc2c(c(=O)n(C)c(=O)n2C)n1Cc1ccccc1 (stereo unspecified)	5	0	20	1	54	57*
O=C(Nc1nc2ccc(S(=O)(=O)N3CCCCC3)cc2s1)c1cccnc1	4	.	-1	9	35	.
Cc1cc(NC(=O)c2sccc2C)n(-c2nc3ccccc3[nH]2)n1	-22	0	.	-1	22	39
N#Cc1cccc(S(=O)(=O)NCCOc2ccccc2F)c1	.	.	-6	6	.	.
CCOc1ccc(NC(=O)C2CCN(C(=O)C3CC(=O)N(c4ccc(C)cc4)C3)CC2)cc1 (stereo unspecified)	2	0	-10	3	-7	7
Nc1ccc(N2CCN(c3cccc(Cl)c3)CC2)cc1	-7	.	5	3	101*	20
O=C(O)/C=C\C(=O)Nc1ccc(N2CCN(c3ccc(Cl)cc3)CC2)cc1	-24	0	5	50	-39	-7
O=C(N/C(=C/c1ccc(Cl)cc1)c1nc2ccccc2[nH]1)c1ccco1	1	0	2	-8	2	-15
Cc1c(C(=O)Nc2cccc([N+](=O)[O-])c2)cnn1-c1ccccc1	-14	4	.	6	-13	-8
CCn1c(=O)c2sccc2n(CC(=O)NCCC2=CCCCC2)c1=O	4	0	-6	-11	5	-34
C/C(=N/NC(=O)c1ccc(C(C)(C)C)cc1)c1ccccn1	6	1	111*	60	-7	40
